Our source for the IC50 values is ChEMBL document CHEMBL1932981, “Synthesis of novel 2, 5-dihydrofuran derivatives and evaluation of their anticancer activity” (Eur J Med Chem, 2012).

Bounds are passed on as bounds.

What all share (format): functional, cell-based
Test [1] relates to A549. Description: Cytotoxicity against human A549 cells after 24 hrs by MTT assay. As to conditions: Homo sapiens, A549, 24 h; read-out: IC50; call rule not given here. The essentials: (§1)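 Cell lines from the Navy Medical College, seeded at 8000 cells/well in 96-well plates. Compounds dissolved in DMSO (stock 10 g/L) and freshly diluted in medium. Dilutions were added in duplicate 24 h after seeding, with incubation continued at 37 °C. Viability read by MTT. IC50 taken as the concentration giving 50% growth inhibition, determined following NCCLS recommendations.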
(Tetrazolium dyes change colour on reduction, which living cells bring about.)

The nature of test [2]: Cytotoxicity against human QGY7701 cells after 24 hrs by MTT assay. The conditions noted are these: QGY7701, 24 h. The essentials:
as §1

For test [3], the system named is HeLa. Description: Cytotoxicity against human HeLa cells after 24 hrs by MTT assay. The essentials:
as §1

Test [4] deals with SW480. In words: Cytotoxicity against human SW480 cells after 24 hrs by MTT assay. The conditions noted are these: SW480, 24 h. The essentials: as §1
[5] abbreviates: Homo sapiens, HeLa, 24 h, read-out: IC50.

The IC50 is the concentration at which inhibition is half-maximal. In the case of `C=CC1=C(C(=O)NCc2ccccc2)C(c2ccc(F)cc2)OC1` (centres undefined), the half-inhibitory concentration (IC50) is over 100 µM in test [1], 67.6 µM in test [2], over 100 µM in test [3] (setting [5]) and over 100 µM in test [4].

On to `C=CC1=C(C(=O)O)C(c2ccc(F)cc2)OC1` (centres undefined), for which the IC50 in test [1] is over 100 µM; in test [2], over 100 µM; in test [3] (setting [5]), 67.4 µM; in test [4] it was over 100 µM.

Regarding `C=CC1=C(C(=O)O)C(c2ccc(Cl)c(Cl)c2)OC1` (centres undefined), the half-maximal inhibitory concentration (IC50) in test [1] was over 100 µM; in test [2], over 100 µM; in test [3] (setting [5]) it was 10.3 µM; in test [4], over 100 µM.

As to `C=CC1=C(C(=O)O)C(c2ccc(OC)cc2)OC1` (centres undefined), the IC50 in test [1] was over 100 µM; in test [2], over 100 µM; in test [3] (setting [5]) it was 44.3 µM; in test [4], over 100 µM.

With `C=CC1=C(C(=O)O)C(c2ccc(OC)c(OC)c2)OC1` (centres undefined), the IC50 in test [1] was over 100 µM; in test [2], over 100 µM; in test [3] (setting [5]) it was 18 µM; in test [4] it was over 100 µM.

Consider `C=CC1=C(C(=O)Nc2ccccc2)C(c2ccc(F)cc2)OC1` (centres undefined), for which the IC50 in test [1] is over 100 µM; in test [2] it was 46.7 µM; in test [3] (setting [5]), over 100 µM; in test [4], over 100 µM.

Turning to `C=CC1=C(C(=O)Nc2cccc(C)c2)C(c2ccc(F)cc2)OC1` (centres undefined), the IC50 in test [1] was over 100 µM; in test [2] it was 56.4 µM; in test [3] (hela) it was “Not Active”; in test [4], over 100 µM.

In the case of `C=CC1=C(C(=O)Nc2ccc(C)cc2)C(c2ccc(F)cc2)OC1` (centres undefined), the IC50 in test [1] was over 100 µM; in test [2] it was 59.2 µM; in test [3] (setting [5]), over 100 µM; in test [4], over 100 µM.

With `C=CC1=C(C(=O)Nc2ccccc2OC)C(c2ccc(F)cc2)OC1` (centres undefined), the IC50 is over 100 µM in test [1], 52.8 µM in test [2], over 100 µM in test [3] (setting [5]) and over 100 µM in test [4].

For `C=CC1=C(C(=O)NCc2ccc(C)cc2)C(c2ccc(F)cc2)OC1` (centres undefined), the IC50 in test [1] is over 100 µM; in test [2], 62.1 µM; in test [3] (setting [5]), over 100 µM; in test [4], over 100 µM.

Take `C=CC1=C(C(=O)NCc2ccc(OC)c(OC)c2)C(c2ccc(F)cc2)OC1` (centres undefined): the IC50 in test [1] is over 100 µM; in test [2], 87.3 µM; in test [3] (setting [5]) it was over 100 µM; in test [4] it was over 100 µM.

For the compound `C=CC1=C(C(=O)NCc2ccccc2F)C(c2ccc(F)cc2)OC1` (centres undefined), the IC50 in test [1] was over 100 µM; in test [2], 51.4 µM; in test [3] (setting [5]) it was over 100 µM; in test [4], over 100 µM.

As for `C=CC1=C(C(=O)NCc2ccc(Cl)cc2)C(c2ccc(F)cc2)OC1` (centres undefined), the IC50 in test [1] was over 100 µM; in test [2], 36.9 µM; in test [3] (setting [5]), over 100 µM; in test [4], over 100 µM.

For `C=CC1=C(C(=O)NCCc2ccc(F)cc2)C(c2ccc(F)cc2)OC1` (centres undefined), the 50% inhibitory concentration (IC50) was over 100 µM in test [1], 29.7 µM in test [2], over 100 µM in test [3] (setting [5]) and 36 µM in test [4].

Turning to `C=CC1=C(C(=O)NCCc2ccccc2F)C(c2ccc(F)cc2)OC1` (centres undefined), the half-maximal inhibitory concentration (IC50) in test [1] was over 100 µM; in test [2] it was 35.1 µM; in test [3] (setting [5]) it was over 100 µM; in test [4] it was over 100 µM.

For the compound `C=CC1=C(C(=O)NCCc2cccc(F)c2)C(c2ccc(F)cc2)OC1` (centres undefined), the IC50 in test [1] was over 100 µM; in test [2], 59.8 µM; in test [3] (setting [5]), over 100 µM; in test [4] it was over 100 µM.

`C=CC1=C(C(=O)NCCc2cccc(OC)c2)C(c2ccc(F)cc2)OC1` (centres undefined): the concentration for half-maximal inhibition (IC50) in test [1] was over 100 µM; in test [2], 87.2 µM; in test [3] (hela), “Not Active”; in test [4], over 100 µM.

For the compound `C=CC1=C(C(=O)NC2CCCCC2)C(c2ccc(F)cc2)OC1` (centres undefined), the concentration for half-maximal inhibition (IC50) in test [1] is over 100 µM; in test [2], 40.5 µM; in test [3] (setting [5]), over 100 µM; in test [4], over 100 µM.

Take `C=CC1=C(C(=O)NCCC)C(c2ccc(F)cc2)OC1` (centres undefined): the IC50 in test [1], in test [2], in test [3] (setting [5]) and in test [4] was over 100 µM throughout.

For `C=CC1=C(C(=O)NCCCCC)C(c2ccc(F)cc2)OC1` (centres undefined), the half-inhibitory concentration (IC50) in test [1], in test [2], in test [3] (setting [5]) and in test [4] was over 100 µM throughout.

On to `C=CC1=C(C(=O)NCC(C)C)C(c2ccc(F)cc2)OC1` (centres undefined), for which the IC50 in test [1], in test [2], in test [3] (setting [5]) and in test [4] was over 100 µM throughout.

In the case of `C=CC1=C(C(=O)NC(C)(C)C)C(c2ccc(F)cc2)OC1` (centres undefined), the half-inhibitory concentration (IC50) in test [1], in test [2], in test [3] (setting [5]) and in test [4] was over 100 µM each time.

With `C=CC1=C(C(=O)Nc2ccccc2)C(c2ccc(Cl)c(Cl)c2)OC1` (centres undefined), the 50% inhibitory concentration (IC50) in test [1], in test [2], in test [3] (setting [5]) and in test [4] was over 100 µM each time.

Regarding `C=CC1=C(C(=O)Nc2ccccc2OC)C(c2ccc(Cl)c(Cl)c2)OC1` (centres undefined), the IC50 in test [1], in test [2], in test [3] (setting [5]) and in test [4] was over 100 µM throughout.

As for `C=CC1=C(C(=O)NCc2ccccc2)C(c2ccc(Cl)c(Cl)c2)OC1` (centres undefined), the IC50 in test [1], in test [2], in test [3] (setting [5]) and in test [4] was over 100 µM each time.

On to `C=CC1=C(C(=O)NCCC)C(c2ccc(Cl)c(Cl)c2)OC1` (centres undefined), for which the IC50 in test [1] was over 100 µM; in test [2] it was 31.3 µM; in test [3] (setting [5]) it was over 100 µM; in test [4], over 100 µM.

`C=CC1=C(C(=O)NCCCCC)C(c2ccc(Cl)c(Cl)c2)OC1` (centres undefined): the IC50 in test [1] is over 100 µM; in test [2] it was over 100 µM; in test [3] (setting [5]), over 100 µM; in test [4], 27.5 µM.

On to `C=CC1=C(C(=O)NCC(C)C)C(c2ccc(Cl)c(Cl)c2)OC1` (centres undefined), for which the IC50 in test [1] was over 100 µM; in test [2] it was over 100 µM; in test [3] (setting [5]), 60.1 µM; in test [4] it was over 100 µM.

Regarding `C=CC1=C(C(=O)NC(C)(C)C)C(c2ccc(Cl)c(Cl)c2)OC1` (centres undefined), the concentration for half-maximal inhibition (IC50) in test [1], in test [2], in test [3] (setting [5]) and in test [4] was over 100 µM in each case.

Regarding `C=CC1=C(C(=O)Nc2ccccc2)C(c2ccc(OC)cc2)OC1` (centres undefined), the 50% inhibitory concentration (IC50) in test [1], in test [2], in test [3] (setting [5]) and in test [4] was over 100 µM in each case.

As to `C=CC1=C(C(=O)Nc2cccc(C)c2)C(c2ccc(OC)cc2)OC1` (centres undefined), the IC50 in test [1], in test [2], in test [3] (setting [5]) and in test [4] was over 100 µM in each case.

On to `C=CC1=C(C(=O)Nc2ccc(C)cc2)C(c2ccc(OC)cc2)OC1` (centres undefined), for which the IC50 in test [1], in test [2], in test [3] (setting [5]) and in test [4] was over 100 µM each time.

Regarding `C=CC1=C(C(=O)Nc2ccccc2OC)C(c2ccc(OC)cc2)OC1` (centres undefined), the IC50 in test [1], in test [2], in test [3] (setting [5]) and in test [4] was over 100 µM each time.

Consider `C=CC1=C(C(=O)Nc2ccc(OCC)cc2)C(c2ccc(OC)cc2)OC1` (centres undefined), for which the 50% inhibitory concentration (IC50) in test [1] is 17.6 µM; in test [2], over 100 µM; in test [3] (setting [5]), over 100 µM; in test [4], over 100 µM.

`C=CC1=C(C(=O)NCc2ccccc2)C(c2ccc(OC)cc2)OC1` (centres undefined): the half-maximal inhibitory concentration (IC50) in test [1] was over 100 µM; in test [2], over 100 µM; in test [3] (setting [5]), over 100 µM; in test [4], 39.5 µM.

`C=CC1=C(C(=O)NCc2ccc(C)cc2)C(c2ccc(OC)cc2)OC1` (centres undefined): the half-inhibitory concentration (IC50) was over 100 µM in test [1], 43.1 µM in test [2], 15.8 µM in test [3] (setting [5]) and 31.7 µM in test [4].

As for `C=CC1=C(C(=O)NCc2ccc(OC)c(OC)c2)C(c2ccc(OC)cc2)OC1` (centres undefined), the concentration for half-maximal inhibition (IC50) in test [1] was over 100 µM; in test [2] it was over 100 µM; in test [3] (setting [5]), over 100 µM; in test [4], 13.5 µM.

With `C=CC1=C(C(=O)NCc2ccccc2F)C(c2ccc(OC)cc2)OC1` (centres undefined), the IC50 in test [1], in test [2], in test [3] (setting [5]) and in test [4] was over 100 µM each time.

On to `C=CC1=C(C(=O)NCc2ccc(Cl)cc2)C(c2ccc(OC)cc2)OC1` (centres undefined), for which the half-maximal inhibitory concentration (IC50) in test [1], in test [2], in test [3] (setting [5]) and in test [4] was over 100 µM throughout.

With `C=CC1=C(C(=O)NCCc2ccc(F)cc2)C(c2ccc(OC)cc2)OC1` (centres undefined), the IC50 in test [1], in test [2], in test [3] (setting [5]) and in test [4] was over 100 µM in each case.

For the compound `C=CC1=C(C(=O)NCCc2ccccc2F)C(c2ccc(OC)cc2)OC1` (centres undefined), the IC50 in test [1] was over 100 µM; in test [2], over 100 µM; in test [3] (setting [5]) it was 37.5 µM; in test [4], over 100 µM.

Regarding `C=CC1=C(C(=O)NCCc2cccc(F)c2)C(c2ccc(OC)cc2)OC1` (centres undefined), the IC50 in test [1] is over 100 µM; in test [2], over 100 µM; in test [3] (setting [5]), 31.4 µM; in test [4], over 100 µM.

For the compound `C=CC1=C(C(=O)NCCc2cccc(OC)c2)C(c2ccc(OC)cc2)OC1` (centres undefined), the 50% inhibitory concentration (IC50) in test [1], in test [2], in test [3] (setting [5]) and in test [4] was over 100 µM throughout.

As for `C=CC1=C(C(=O)NC2CCCCC2)C(c2ccc(OC)cc2)OC1` (centres undefined), the concentration for half-maximal inhibition (IC50) in test [1] is over 100 µM; in test [2], over 100 µM; in test [3] (setting [5]), 24.8 µM; in test [4] it was over 100 µM.

As for `O=c1[nH]cc(F)c(=O)[nH]1` [FLUOROURACIL], the figures for the 50% inhibitory concentration (IC50) in test [2], in test [3] (setting [5]) and in test [4] were 14.3 µM, 16.3 µM and 15.7 µM, respectively.
